Laboratory results published in ChEMBL document CHEMBL3243993, “Cardenolide analogues. 4. (20R)- and (20S)-Cardanolides: on the roles of the 20(22)-ene and 14beta-hydroxyl in genin activity” (J Med Chem, 1979).

What was measured:
[1] = Inhibition of rat brain (Na+,K+)ATPase incubated for 10 mins followed by Kcl added in presence of appropriate Mg2+ and Na+; conditions: read-out: I50
How it was run: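 Steroids added in ethanol to the (Na+,K+)ATPase tubes, at most 20 μL ethanol per tube. After 10 min, KCl was added to start (Na+,K+)ATPase activity. Where a steroid was insoluble in the medium, no precise value could be obtained.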

[2] = Inhibition of rat brain (Na+,K+)ATPase in presence of appropriate Mg2+ and Na+; conditions: read-out: I50
[3] = Solubility of the compound in steroid medium; assay type: physicochemical
How it was run: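 Observed in the (Na⁺,K⁺)ATPase assay medium. Steroids were added in ethanol to the enzyme tubes, at no more than 20 μL ethanol per tube. After 10 min, KCl was added to start (Na⁺,K⁺)ATPase activity.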

| solubility [3] | Structure (SMILES) | IC50 [1] [µM] | IC50 [2] [µM] |
| --- | --- | --- | --- |
| – | C[C@]12CC[C@H](O)C[C@H]1CC[C@@H]1[C@@H]2CC[C@]2(C)[C@@H]([C@@H]3COC(=O)C3)CC[C@]12O | 11 | 14 |
| – | C[C@]12CC[C@H](O)C[C@H]1CC[C@@H]1[C@@H]2CC[C@]2(C)[C@@H]([C@H]3COC(=O)C3)CC[C@]12O | 12 | 14 |
| – | C=C1C(=O)OC[C@H]1[C@H]1CC[C@]2(O)[C@@H]3CC[C@@H]4C[C@@H](O)CC[C@]4(C)[C@H]3CC[C@]12C | 60 | 70 |
| – | C=C1C(=O)OC[C@@H]1[C@H]1CC[C@]2(O)[C@@H]3CC[C@@H]4C[C@@H](O)CC[C@]4(C)[C@H]3CC[C@]12C | 70 | 70 |
| Insoluble | C=C1C(=O)OC[C@H]1[C@H]1CC=C2[C@@H]3CC[C@@H]4C[C@@H](O)CC[C@]4(C)[C@H]3CC[C@@]21C | 100 | 100 |
| – | C=C1C(=O)OC[C@@H]1[C@H]1CC=C2[C@@H]3CC[C@@H]4C[C@@H](O)CC[C@]4(C)[C@H]3CC[C@@]21C | 20 | 30 |
| – | C[C@]12CC[C@H](O)C[C@H]1CC[C@@H]1[C@@H]2CC[C@]2(C)[C@@H](C3=CC(=O)OC3)CC[C@]12O [DIGITOXIGENIN] | 0.35 | 0.35 |
